Test results as given in ChEMBL document CHEMBL3616402, “A novel series of indazole-/indole-based glucagon receptor antagonists” (Bioorg Med Chem Lett, 2015).

Columns and labels:
Glucagon receptor [1] = target: T1, Glucagon receptor (Homo sapiens, UniProt P47871); test: Displacement of [125I]glucagon from human glucagon receptor expressed in CHO cell membranes
Procedure, shortened: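 Binding: displacement of [125I]glucagon from human GCGR in membranes prepared from a CHO cell line stably expressing hGCGR; IC50 reported in nM.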

Glucagon receptor [2] = target: T1, Glucagon receptor; test: Antagonist activity against human glucagon receptor expressed in CHO cells assessed as reduction in glucagon-induced cAMP production; type: functional, cell-based
Homo sapiens = organism: Homo sapiens; test: Selectivity index, ratio of IC50 for human glucose dependent insulinotropic peptide receptor to IC50 for human glucagon receptor
[3] = Oral bio availability in Wistar rat 2 mg/kg; type: ADME, organism-based; conditions: in vivo
Procedure, shortened: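 Oral bioavailability from Wistar rats dosed 2 mg/kg po with 0.5 mg/kg iv reference dose; F (%) from plasma exposure.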

[4] = Plasma clearance in Wistar rat at 0.5 mg/kg, iv or 2 mg/kg, po; type: ADME, organism-based
Procedure, shortened: (§1)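 Wistar rats given 0.5 mg/kg iv and 2 mg/kg po; plasma concentration–time profiles used to derive plasma clearance, steady-state volume of distribution, half-life and dose-normalized AUC (µM·h·kg/mg).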

[5] = Volume of distribution at steady state in Wistar rat at 0.5 mg/kg, iv or 2 mg/kg, po; type: ADME, organism-based; conditions: in vivo, read-out: Vdss; procedure, shortened: as §1
Rattus norvegicus = test: Dose normalized AUC in Wistar rat at 0.5 mg/kg, iv or 2 mg/kg, po; type: ADME, organism-based; conditions: in vivo; procedure, shortened: as §1
[6] = target: T2, Gastric inhibitory polypeptide receptor (Homo sapiens, UniProt P48546); test: Antagonist activity against human glucose dependent insulinotropic peptide receptor by cAMP accumulation assay; type: functional
T2 sequence (P48546 whole entry): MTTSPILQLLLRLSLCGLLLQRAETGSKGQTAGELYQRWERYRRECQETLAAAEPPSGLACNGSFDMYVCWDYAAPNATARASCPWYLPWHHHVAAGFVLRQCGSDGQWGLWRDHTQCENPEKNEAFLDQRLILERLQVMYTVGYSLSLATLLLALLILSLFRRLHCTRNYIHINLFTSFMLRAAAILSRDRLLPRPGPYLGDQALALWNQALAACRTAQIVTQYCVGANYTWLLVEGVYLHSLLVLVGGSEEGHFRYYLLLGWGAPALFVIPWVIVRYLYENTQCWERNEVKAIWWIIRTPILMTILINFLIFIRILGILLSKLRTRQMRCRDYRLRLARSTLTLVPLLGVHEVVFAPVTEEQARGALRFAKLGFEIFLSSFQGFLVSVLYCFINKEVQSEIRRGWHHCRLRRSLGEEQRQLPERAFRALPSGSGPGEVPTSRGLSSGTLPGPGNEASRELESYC
Procedure, shortened: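 Selectivity counter-screen: cAMP production measured in CHO cells expressing human GIPR; IC50 (potency) determined.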

[7] = Half life in Wistar rat at 0.5 mg/kg, iv or 2 mg/kg, po; type: ADME, organism-based; conditions: in vivo; procedure, shortened: as §1

T1 sequence (P47871 whole entry): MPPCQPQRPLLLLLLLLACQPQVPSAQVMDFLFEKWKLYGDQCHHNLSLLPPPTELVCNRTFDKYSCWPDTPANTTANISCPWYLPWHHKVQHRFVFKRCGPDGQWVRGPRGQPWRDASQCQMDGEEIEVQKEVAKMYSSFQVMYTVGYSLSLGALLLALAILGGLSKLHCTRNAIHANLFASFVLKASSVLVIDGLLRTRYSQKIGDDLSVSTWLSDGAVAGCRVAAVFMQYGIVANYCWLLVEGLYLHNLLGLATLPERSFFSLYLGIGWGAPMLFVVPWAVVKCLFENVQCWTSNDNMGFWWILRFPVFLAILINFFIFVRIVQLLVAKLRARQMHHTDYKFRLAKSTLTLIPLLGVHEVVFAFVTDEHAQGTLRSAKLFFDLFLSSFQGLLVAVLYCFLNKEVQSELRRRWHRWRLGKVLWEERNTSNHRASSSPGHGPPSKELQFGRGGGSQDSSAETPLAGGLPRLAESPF

SMILES | IC50 (Glucagon receptor [1]) | IC50 (Glucagon receptor [2]) | other results
CCC(c1ccc(C(=O)NCCC(=O)O)cc1)n1nc(-c2cc(C(F)(F)F)ccc2OC)c2ccc(-c3ccc(C)cc3)cc21 (centres undefined) | 4 nM | 21 nM | –
CCCC(c1ccc(C(=O)NCCC(=O)O)cc1)n1nc(-c2cc(C(F)(F)F)ccc2OC)c2cccc(-c3ccc(OC)cc3)c21 (centres undefined) | 1700 nM | 2700 nM | –
CCCC(c1ccc(C(=O)NCCC(=O)O)cc1)n1nc(-c2cc(C(F)(F)F)ccc2OC)c2cc(-c3ccc(C)cc3)ccc21 (centres undefined) | 7 nM | 17 nM | –
CCCCC(c1ccc(C(=O)NCCC(=O)O)cc1)n1nc(-c2cc(C(F)(F)F)ccc2OC)c2ccc(-c3ccc(C)s3)cc21 (centres undefined) | 4 nM | 18 nM | –
COc1cc(F)c(F)cc1-c1nn(C(C)c2ccc(C(=O)NCCC(=O)O)cc2)c2cc(-c3ccc(OC(F)(F)F)cc3)ccc12 (centres undefined) | 4 nM | 37 nM | –
CCCCC(c1ccc(C(=O)NCCC(=O)O)cc1)n1nc(-c2cc(C(F)(F)F)ccc2OC)c2ccc(-c3ccccc3)cc21 (centres undefined) | 3 nM | 18 nM | –
CCCC(c1ccc(C(=O)NCCC(=O)O)cc1)n1nc(-c2cc(C(F)(F)F)ccc2OC)c2cc(-c3ccc(OC)cc3)ccc21 (centres undefined) | 10 nM | 26 nM | –
CC(c1ccc(C(=O)NCCC(=O)O)cc1)n1nc(-c2ccc(Cl)c(F)c2)c2ccc(-c3ccc(OC(F)(F)F)cc3)cc21 (centres undefined) | 4 nM | 44 nM | –
CC(c1ccc(C(=O)NCCC(=O)O)cc1)n1nc(-c2cc(F)ccc2Cl)c2ccc(-c3ccc(OC(F)(F)F)cc3)cc21 (centres undefined) | 10 nM | 140 nM | –
COc1ccc(C(F)(F)F)cc1-c1nn(Cc2ccc(C(=O)NCCC(=O)O)cc2)c2cc(-c3ccc(C)cc3)ccc12 | 39 nM | 140 nM | –
CCCC(c1ccc(C(=O)NCCC(=O)O)cc1)n1nc(-c2cc(C(F)(F)F)ccc2OC)c2ccc(-c3ccc(OC(F)(F)F)cc3)cc21 (centres undefined) | 1 nM | 5.6 nM | Ratio IC50 (Homo sapiens): 250; bioavailability [3]: 19%; clearance [4]: 2.2 mL/min/kg; Vd [5]: 1.3 L/kg; AUC/dose (Rattus norvegicus): 2 µM·kg·h/mg; IC50 [6]: 1400 nM; half-life [7]: 582 min
CCCCC(c1ccc(C(=O)NCCC(=O)O)cc1)n1nc(-c2cc(C(F)(F)F)ccc2OC)c2ccc(-c3ccc(C)cc3)cc21 (centres undefined) | 2.6 nM | 6.6 nM | Ratio IC50 (Homo sapiens): 150; bioavailability [3]: 17%; clearance [4]: 3.9 mL/min/kg; Vd [5]: 1 L/kg; AUC/dose (Rattus norvegicus): 1.2 µM·kg·h/mg; IC50 [6]: 1000 nM; half-life [7]: 240 min
CC(c1ccc(C(=O)NCCC(=O)O)cc1)n1nc(-c2cc(F)cc(F)c2F)c2ccc(-c3ccc(OC(F)(F)F)cc3)cc21 (centres undefined) | 7 nM | 52 nM | –
CCCCC(c1ccc(C(=O)NCCC(=O)O)cc1)n1nc(-c2cc(C(F)(F)F)ccc2OC)c2ccc(-c3ccc(OC)nc3)cc21 (centres undefined) | 3.4 nM | 24 nM | –
COc1ccc(-c2nn(C(C)c3ccc(C(=O)NCCC(=O)O)cc3)c3cc(-c4ccc(OC(F)(F)F)cc4)ccc23)cn1 (centres undefined) | 26 nM | 65 nM | –
CCCCC(c1ccc(C(=O)NCCC(=O)O)cc1)n1nc(-c2cc(C(F)(F)F)ccc2OC)c2ccc(-c3ccc(OC)cc3Cl)cc21 (centres undefined) | 4 nM | 18 nM | –
CC(c1ccc(C(=O)NCCC(=O)O)cc1)n1nc(-c2cc(C(F)(F)F)ccc2F)c2ccc(-c3ccc(OC(F)(F)F)cc3)cc21 (centres undefined) | 5 nM | 120 nM | –
COc1ncccc1-c1nn(C(C)c2ccc(C(=O)NCCC(=O)O)cc2)c2cc(-c3ccc(OC(F)(F)F)cc3)ccc12 (centres undefined) | 72 nM | 77 nM | –
CC(c1ccc(C(=O)NCCC(=O)O)cc1)n1nc(-c2cc(F)c(F)c(F)c2)c2ccc(-c3ccc(OC(F)(F)F)cc3)cc21 (centres undefined) | 6 nM | 20 nM | –
CCCC(c1ccc(C(=O)NCCC(=O)O)cc1)n1nc(-c2cc(C(F)(F)F)ccc2OC)c2cccc(-c3ccc(C)cc3)c21 (centres undefined) | 780 nM | 3800 nM | –
COc1ccncc1-c1nn(C(C)c2ccc(C(=O)NCCC(=O)O)cc2)c2cc(-c3ccc(OC(F)(F)F)cc3)ccc12 (centres undefined) | 110 nM | 760 nM | –
COc1ccc(C(F)(F)F)cc1-c1nn(C(c2ccc(C(=O)NCCC(=O)O)cc2)C(C)C)c2cc(-c3ccc(C)cc3)ccc12 (centres undefined) | 4 nM | 69 nM | –
CC(c1ccc(C(=O)NCCC(=O)O)cc1)n1nc(-c2ccc(C#N)cc2)c2ccc(-c3ccc(OC(F)(F)F)cc3)cc21 (centres undefined) | 15 nM | 43 nM | –
CCCCC(c1ccc(C(=O)NCCC(=O)O)cc1)n1nc(-c2cc(C(F)(F)F)ccc2OC)c2ccc(-c3ccc(OC)cc3)cc21 (centres undefined) | 1.9 nM | 14 nM | Ratio IC50 (Homo sapiens): 79; bioavailability [3]: 27%; clearance [4]: 1.7 mL/min/kg; Vd [5]: 0.67 L/kg; AUC/dose (Rattus norvegicus): 4 µM·kg·h/mg; IC50 [6]: 1100 nM; half-life [7]: 384 min
CCCC(c1ccc(C(=O)NCCC(=O)O)cc1)n1cc(-c2cc(C(F)(F)F)ccc2OC)c2ccc(-c3ccc(C)cc3)cc21 (racemic) | 4 nM | 48 nM | –

Further compounds by falling IC50 (Glucagon receptor [1]), results first:

IC50 (Glucagon receptor [1]) | IC50 (Glucagon receptor [2]) | SMILES | other results
50 nM | 100 nM | COc1cncc(-c2nn(C(C)c3ccc(C(=O)NCCC(=O)O)cc3)c3cc(-c4ccc(OC(F)(F)F)cc4)ccc23)c1 (centres undefined) | –
40 nM | 210 nM | CC(c1ccc(C(=O)NCCC(=O)O)cc1)n1nc(-c2ccc(C(=O)N(C)C)cc2)c2ccc(-c3ccc(OC(F)(F)F)cc3)cc21 (centres undefined) | –
35 nM | 84 nM | COc1nccc(-c2nn(C(C)c3ccc(C(=O)NCCC(=O)O)cc3)c3cc(-c4ccc(OC(F)(F)F)cc4)ccc23)n1 (centres undefined) | –
12 nM | 360 nM | CCCC(c1ccc(C(=O)NCCC(=O)O)cc1)n1cc(-c2cc(C(F)(F)F)ccc2OC)c2ccc(-c3ccc(OC(F)(F)F)cc3)nc21 (centres undefined) | –
8 nM | 130 nM | CCCC(c1ccc(C(=O)NCCC(=O)O)cc1)n1cc(-c2cc(C(F)(F)F)ccc2OC)c2ccc(-c3ccc(OC)cc3)cc21 (racemic) | –
8 nM | 41 nM | CC(c1ccc(C(=O)NCCC(=O)O)cc1)n1nc(-c2ccc(Cl)cc2Cl)c2ccc(-c3ccc(OC(F)(F)F)cc3)cc21 (centres undefined) | –
7 nM | 46 nM | CCCCC(c1ccc(C(=O)NCCC(=O)O)cc1)n1nc(-c2cc(C(F)(F)F)ccc2OC)c2ccc(-c3cc(F)cc(Cl)c3)cc21 (centres undefined) | –
7 nM | 11 nM | COc1ccc(OC(F)(F)F)cc1-c1nn(C(C)c2ccc(C(=O)NCCC(=O)O)cc2)c2cc(-c3ccc(OC(F)(F)F)cc3)ccc12 (centres undefined) | –
4 nM | 11 nM | CCCC(c1ccc(C(=O)NCCC(=O)O)cc1)n1nc(-c2cc(C(F)(F)F)ccc2OC)c2ccc(-c3ccc(OC)cc3)cc21 (centres undefined) | –
3.5 nM | 26 nM | CCCCC(c1ccc(C(=O)NCCC(=O)O)cc1)n1nc(-c2cc(C(F)(F)F)ccc2OC)c2ccc(-c3cc(F)c(F)c(F)c3)cc21 (centres undefined) | –
3 nM | 56 nM | CC(c1ccc(C(=O)NCCC(=O)O)cc1)n1nc(-c2cc(Cl)cc(C(F)(F)F)c2)c2ccc(-c3ccc(OC(F)(F)F)cc3)cc21 (centres undefined) | –
3 nM | 36 nM | COc1ccc(Cl)cc1-c1nn(C(C)c2ccc(C(=O)NCCC(=O)O)cc2)c2cc(-c3ccc(OC(F)(F)F)cc3)ccc12 (centres undefined) | –
2 nM | 5 nM | CCCC(c1ccc(C(=O)NCCC(=O)O)cc1)n1nc(-c2cc(C(F)(F)F)ccc2OC)c2ccc(-c3ccc(C)cc3)cc21 (centres undefined) | –
2 nM | 220 nM | CC(c1ccc(C(=O)NCCC(=O)O)cc1)n1nc(-c2cc(Cl)ccc2C(N)=O)c2ccc(-c3ccc(OC(F)(F)F)cc3)cc21 (centres undefined) | –
1.6 nM | 14 nM | CCCCC(c1ccc(C(=O)NCCC(=O)O)cc1)n1nc(-c2cc(C(F)(F)F)ccc2OC)c2ccc(-c3ccc(C(F)(F)F)cc3)cc21 (centres undefined) | –
1.5 nM | 18 nM | CCCCC(c1ccc(C(=O)NCCC(=O)O)cc1)n1nc(-c2cc(C(F)(F)F)ccc2OC)c2ccc(-c3ccc(OC)c(F)c3)cc21 (centres undefined) | –
1.5 nM | 9 nM | CCCCC(c1ccc(C(=O)NCCC(=O)O)cc1)n1nc(-c2cc(C(F)(F)F)ccc2OC)c2ccc(-c3ccc(SC)cc3)cc21 (centres undefined) | –
0.8 nM | 8 nM | CCCCC(c1ccc(C(=O)NCCC(=O)O)cc1)n1nc(-c2cc(C(F)(F)F)ccc2OC)c2ccc(-c3ccc(OC(F)(F)F)cc3)cc21 (centres undefined) | Ratio IC50 (Homo sapiens): 94; bioavailability [3]: 9%; clearance [4]: 7.5 mL/min/kg; Vd [5]: 0.72 L/kg; AUC/dose (Rattus norvegicus): 0.3 µM·kg·h/mg; IC50 [6]: 750 nM; half-life [7]: 282 min
